Measurements published in ChEMBL document CHEMBL3751756, “Hydroxylated chalcones with dual properties: Xanthine oxidase inhibitors and radical scavengers” (Bioorg Med Chem, 2016).

What was measured:
[1] = Antioxidant activity assessed as DPPH radical scavenging activity by measuring remaining DPPH level at 20 uM after 30 mins by plate reader analysis; format: physicochemical; conditions: 0.5 h
How it was run: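 DPPH (0.2 mM in ethanol, 50 μL freshly prepared) mixed with 150 μL test compound in ethanol, 5–50 μM range; 30 min at room temperature in dark; loss of absorbance at 517 nm read. Scavenging activity = (1 − A_test/A_control) × 100%, control lacking scavenger; reported activity taken at 20 µM compound.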

[2] = target: Xanthine dehydrogenase/oxidase (Bos taurus, UniProt P80457); experiment: Inhibition of bovine xanthine oxidase assessed as conversion of xanthine to uric acid by spectroscopic analysis
How it was run: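 XO suspended in 20 mM phosphate pH 7.5, added to xanthine (final 46 μM; final enzyme 39 μg/mL); uric acid formation followed at 295 nm for 5 min. Eleven inhibitor concentrations bracketing the IC50; rates by linear regression of absorbance vs time, fitted to a three-parameter logistic to give IC50.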

[3] = Cytoprotective activity against amyloid beta-induced oxidative stress in mouse Neuro2a cells assessed as cell viability at 250 uM after 6 hrs by MTT assay; format: functional; conditions: N2a, read-out: Activity
How it was run: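 Murine Neuro-2A cells in DMEM with 10% FBS and penicillin-streptomycin, 37°C, 5% CO2; trypsinized ≤1 min, seeded 2,000–4,000 cells/mL, 6 h. Then added 10 μL of 250 μM compound (stock), 15 μL of 833 μM Aβ 25–35 (stock), and MTT (5 mg/mL); 6 h, then SDS/DMF extraction buffer 6 h at 37°C in dark; A570 as percent of unstressed control.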

Sequence of Xanthine dehydrogenase/oxidase (P80457 whole entry): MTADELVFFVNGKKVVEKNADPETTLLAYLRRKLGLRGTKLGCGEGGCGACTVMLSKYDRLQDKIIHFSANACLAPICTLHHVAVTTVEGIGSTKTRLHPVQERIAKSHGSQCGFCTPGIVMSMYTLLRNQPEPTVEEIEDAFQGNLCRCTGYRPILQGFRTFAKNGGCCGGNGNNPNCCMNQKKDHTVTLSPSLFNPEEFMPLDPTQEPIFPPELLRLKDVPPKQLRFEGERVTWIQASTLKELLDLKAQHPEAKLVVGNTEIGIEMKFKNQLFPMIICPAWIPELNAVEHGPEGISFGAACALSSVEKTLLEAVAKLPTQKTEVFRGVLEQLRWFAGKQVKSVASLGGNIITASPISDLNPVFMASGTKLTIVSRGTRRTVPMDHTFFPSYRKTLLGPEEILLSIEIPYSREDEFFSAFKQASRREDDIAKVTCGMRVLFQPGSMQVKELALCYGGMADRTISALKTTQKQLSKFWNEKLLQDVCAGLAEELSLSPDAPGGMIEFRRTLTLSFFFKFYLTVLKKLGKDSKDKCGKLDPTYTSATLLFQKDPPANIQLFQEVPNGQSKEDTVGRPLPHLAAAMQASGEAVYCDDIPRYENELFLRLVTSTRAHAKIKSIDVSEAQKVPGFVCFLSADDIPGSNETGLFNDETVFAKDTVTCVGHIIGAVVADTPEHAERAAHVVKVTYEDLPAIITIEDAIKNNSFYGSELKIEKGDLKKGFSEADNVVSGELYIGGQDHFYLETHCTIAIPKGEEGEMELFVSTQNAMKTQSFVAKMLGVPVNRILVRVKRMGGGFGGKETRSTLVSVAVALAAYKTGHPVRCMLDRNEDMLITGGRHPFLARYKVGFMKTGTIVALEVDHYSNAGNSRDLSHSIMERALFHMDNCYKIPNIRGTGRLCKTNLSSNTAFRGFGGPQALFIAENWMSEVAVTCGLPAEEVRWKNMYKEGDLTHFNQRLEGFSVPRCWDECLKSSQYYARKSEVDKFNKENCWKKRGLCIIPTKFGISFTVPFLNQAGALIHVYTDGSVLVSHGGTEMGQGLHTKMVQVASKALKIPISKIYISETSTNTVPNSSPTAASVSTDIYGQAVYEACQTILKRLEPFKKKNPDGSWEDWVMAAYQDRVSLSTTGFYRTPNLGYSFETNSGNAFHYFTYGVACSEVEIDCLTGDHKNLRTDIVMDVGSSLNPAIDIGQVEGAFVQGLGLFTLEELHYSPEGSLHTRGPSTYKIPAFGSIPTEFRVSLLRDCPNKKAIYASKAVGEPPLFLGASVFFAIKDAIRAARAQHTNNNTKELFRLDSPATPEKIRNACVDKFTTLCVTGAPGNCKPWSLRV

Row | Structure (SMILES) | Activity [1] | IC50 ([2]; read-out: IC50) | viability at 250 µM [3] | IC50 [2]
1 | O=C(/C=C/c1cccc(O)c1)c1ccc(O)cc1O | 0.5% | 27 µM | 6.9% | –
2 | O=C(/C=C/c1ccc(O)c(O)c1)c1cc(O)ccc1O | 91% | 17 µM | 46% | –
3 | O=C(/C=C/c1ccc(O)c(O)c1)c1cccc(O)c1 | 82% | 5.3 µM | 35% | –
4 | O=C(/C=C/c1ccc(O)c(O)c1)c1ccccc1 | 90% | 53 µM | 4.3% | –
5 | O=C(/C=C/c1ccccc1O)c1ccccc1 | -0.6% | – | 3% | Not Active
6 | O=C(/C=C/c1ccc(O)c(O)c1)c1cc(O)cc(O)c1 | 84% | 6.5 µM | 26% | –
7 | O=C(/C=C/c1ccc(O)c(O)c1)c1ccc(O)c(O)c1O | 92% | 1.2 µM | 118% | –
8 | O=C(/C=C/c1ccc(O)c(O)c1)c1ccc(O)c(O)c1 | 77% | 3 µM | 40% | –
9 | O=C(/C=C/c1ccccc1)c1cccc(O)c1 | 0.2% | – | 5.9% | Not Active
10 | O=C(/C=C/c1ccc(O)c(O)c1)c1ccc(O)cc1 | 42% | 4.3 µM | 28% | –
11 | O=C(/C=C/c1ccc(O)c(O)c1)c1c(O)cccc1O | 90% | 35 µM | 28% | –
12 | O=C(/C=C/c1cccc(O)c1O)c1ccc(O)c(O)c1 | 70% | 93 µM | 46% | –
13 | O=C(/C=C/c1cc(O)ccc1O)c1ccc(O)c(O)c1 | 86% | 8.6 µM | 70% | –
14 | O=C(/C=C/c1ccc(O)c(O)c1O)c1ccc(O)c(O)c1O | 82% | 5.5 µM | 91% | –
15 | O=C(/C=C/c1ccc(O)c(O)c1O)c1ccc(O)c(O)c1 | 57% | 18 µM | 51% | –
16 | O=C(/C=C/c1ccccc1)c1ccc(O)cc1O [2',4'-DIHYDROXYCHALCONE] | -3% | – | 3.9% | Not Active
17 | O=C(/C=C/c1ccccc1)c1ccccc1O [2'-HYDROXYCHALCONE] | 6.7% | – | 1.7% | Not Active
18 | O=C(/C=C/c1ccccc1)c1ccc(O)cc1 [4'-HYDROXYCHALCONE] | -1.4% | – | 1.4% | Not Active
19 | O=C(/C=C/c1ccc(O)cc1)c1ccccc1 [4-HYDROXYCHALCONE] | -9.1% | 290 µM | 0% | –
20 | O=C(/C=C/c1ccc(O)c(O)c1)c1ccc(O)cc1O [BUTEIN] | 90% | 1.3 µM | 71% | –
